Measurements taken from ChEMBL document CHEMBL1165943, “Design and synthesis of new anticancer pyrimidines with multiple-kinase inhibitory effect” (Bioorg Med Chem, 2010).

Experiments:
ACHN = assay: Cytotoxicity against human ACHN cells assessed as cell growth at 1 uM after 48 hrs by sulforhodamine B assay; assay type: functional; details: read-out: Activity
In short: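 Cells grown in RPMI 1640 with 5% FBS and 2 mM L-glutamine, seeded at 5,000–40,000 cells/well by doubling time. Time-zero plates TCA-fixed after 24 h. Five concentrations (10-fold or half-log dilutions from DMSO stock) added; 48 h at 37 °C, 5% CO2. Cold TCA fixation (final 10%, 60 min, 4 °C), 0.4% SRB stain, dye solubilized in 10 mM trizma base, A515.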

[1] = Cytotoxicity against human Hs 578T cells assessed as cell growth at 10 uM; assay type: functional; details: read-out: Activity
In short: (§1)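 Single-concentration screen at 10 μM across the 60-cell-line panel (nine tissue types); growth percentage recorded per cell line, with inhibition taken as 100 minus growth percentage.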

CCRF-CEM = assay: Cytotoxicity against human CCRF-CEM cells assessed as cell growth at 10 uM; assay type: functional; details: Homo sapiens, CCRF-CEM; read-out: Activity; in short: as §1
SF-539 = assay: Cytotoxicity against human SF539 cells assessed as cell growth at 10 uM; assay type: functional; details: Homo sapiens, SF-539; read-out: Activity
In short: (§2)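 Single-dose screen at 10 μM across the 60-cell-line panel. Cells grown in RPMI 1640 with 5% FBS and 2 mM L-glutamine, seeded at 5,000–40,000 cells/well according to doubling time, and treated 24 h later. Exposure lasted 48 h at 37 °C, 5% CO₂. Adherent cells were fixed with cold TCA, suspension cells were fixed settled, and both were stained with SRB and read at 515 nm. Growth % was recorded, with inhibition % = 100 − growth %.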

SW-620 = assay: Cytotoxicity against human SW620 cells assessed as cell growth at 10 uM; assay type: functional; details: Homo sapiens, SW-620; read-out: Activity; in short: as §2
UACC-257 = assay: Cytotoxicity against human UACC257 cells assessed as cell growth at 10 uM; assay type: functional; details: Homo sapiens, UACC-257; read-out: Activity; in short: as §2
RXF 393 = assay: Cytotoxicity against human RXF393 cells assessed as cell growth at 10 uM; assay type: functional; details: Homo sapiens, RXF 393; read-out: Activity; in short: as §2
CAKI-1 = assay: Cytotoxicity against human Caki1 cells assessed as cell growth at 10 uM; assay type: functional; details: Homo sapiens, CAKI-1; read-out: Activity; in short: as §1
NCI-H23 = assay: Cytotoxicity against human NCI-H23 cells assessed as cell growth at 10 uM; assay type: functional; details: Homo sapiens, NCI-H23; read-out: Activity; in short: as §2
HL-60(TB) [2] = assay: Cytotoxicity against human HL-60(TB) cells assessed as cell growth at 10 uM; assay type: functional; details: Homo sapiens, HL-60; read-out: Activity
In short: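 Single-concentration 10 µM screen of HL-60(TB) within the 60-line panel, grown in RPMI 1640 with 5% FBS. The drug from DMSO stock is incubated 48 h at 37 °C, settled cells are TCA-fixed and SRB-stained, and absorbance is read at 515 nm. Percent growth is reported, and inhibition % is taken as 100 minus growth %.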

KM12 = assay: Cytotoxicity against human KM12 cells assessed as cell growth at 10 uM; assay type: functional; details: Homo sapiens, KM12; read-out: Activity; in short: as §2
[3] = Growth inhibition of human NCI60 cells at 10 uM after 48 hrs by sulforhodamine B assay relative to control; assay type: functional; details: Homo sapiens, NCI60, 48 h; read-out: GI
In short: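 Single 10 µM dose across the 60-line panel for 48 h, with the same culture, TCA fixation and SRB 515 nm read-out. Inhibition % = 100 − growth %, given as the mean over the 60 cell lines.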

UO-31 [4] = assay: Cytotoxicity against human UO31 cells assessed as cell growth at 10 uM; assay type: functional; details: Homo sapiens, UO-31; read-out: Activity; in short: as §2
[5] = Cytotoxicity against human […] cells assessed as cell growth at 10 uM; assay type: functional; details: Homo sapiens, RPMI8266; read-out: Activity; in short: as §2
SNB-19 = assay: Cytotoxicity against human SNB19 cells assessed as cell growth at 10 uM; assay type: functional; details: read-out: Activity; in short: as §2
SN12C = assay: Cytotoxicity against human SN12C cells assessed as cell growth at 10 uM; assay type: functional; details: Homo sapiens, SN12C; read-out: Activity; in short: as §2
A498 = assay: Cytotoxicity against human A498 cells assessed as cell growth at 10 uM; assay type: functional; details: Homo sapiens, A498; read-out: Activity; in short: as §1
MDA-MB-468 = assay: Cytotoxicity against human MDA-MB-468 cells assessed as cell growth at 0.001 uM after 48 hrs by sulforhodamine B assay; assay type: functional; details: MDA-MB-468, 48 h, read-out: Activity
U-251 = assay: Cytotoxicity against human U251 cells assessed as cell growth at 1 uM after 48 hrs by sulforhodamine B assay; assay type: functional; details: U-251, 48 h, read-out: Activity
UO-31 [6] = assay: Cytotoxicity against human UO31 cells assessed as cell growth at 1 uM after 48 hrs by sulforhodamine B assay; assay type: functional; details: UO-31, 48 h, read-out: Activity
MDA-MB-435 = assay: Cytotoxicity against human MDA-MB-435 cells assessed as cell growth at 10 uM; assay type: functional; details: read-out: Activity; in short: as §2
HL-60(TB) [7] = assay: Cytotoxicity against human HL-60(TB) cells assessed as cell growth at 0.001 uM after 48 hrs by sulforhodamine B assay; assay type: functional; details: HL-60, 48 h, read-out: Activity
In short: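 Five-concentration HL-60(TB) test in RPMI 1640 with 5% FBS and 2 mM L-glutamine. Cells are plated at 5,000–40,000/well and a TCA-fixed time-zero plate is read at drug addition after 24 h. Drug is dissolved in DMSO and given as five 10-fold or ½log dilutions for 48 h at 37 °C, 5% CO2. Settled cells are fixed with TCA, stained with SRB and read at 515 nm.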

SK-MEL-28 = assay: Cytotoxicity against human SK-MEL-28 cells assessed as cell growth at 10 uM; assay type: functional; details: Homo sapiens, SK-MEL-28; read-out: Activity; in short: as §2
COLO 205 = assay: Cytotoxicity against human COLO205 cells assessed as cell growth at 10 uM; assay type: functional; details: Homo sapiens, COLO 205; read-out: Activity; in short: as §1
MDA-MB-231 = assay: Cytotoxicity against human MDA-MB-231 cells assessed as cell growth at 10 uM; assay type: functional; details: Homo sapiens, MDA-MB-231; read-out: Activity; in short: as §2
A549 = assay: Cytotoxicity against human A549 cells assessed as cell growth at 10 uM; assay type: functional; details: Homo sapiens, A549; read-out: Activity; in short: as §1
MOLT-4 = assay: Growth inhibition of human MOLT4 cells after 48 hrs by sulforhodamine B assay; assay type: functional, cell-based; details: MOLT-4, 48 h; for CC50: read-out: LC50 (the source's name)
In short: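 Cells grown in RPMI 1640 with 5% FBS and 2 mM L-glutamine, seeded at 5,000–40,000 cells/well according to doubling time. After 24 h, time-zero plates are TCA-fixed. Five concentrations (10-fold or ½log dilutions, DMSO stocks) are applied for 48 h at 37 °C, 5% CO₂. Cells are TCA-fixed, SRB-stained and read at 515 nm. IC₅₀ is taken from [(Ti−Tz)/(C−Tz)]×100 = 50.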

HOP-92 = assay: Cytotoxicity against human HOP92 cells assessed as cell growth at 10 uM; assay type: functional; details: Homo sapiens, HOP-92; read-out: Activity; in short: as §1

| SMILES | growth at 10 µM [1] | growth at 10 µM (CCRF-CEM) | growth at 10 µM (SF-539) | growth at 10 µM (SW-620) | growth at 10 µM (UACC-257) | growth at 10 µM (RXF 393) | growth at 10 µM (CAKI-1) | growth at 10 µM (NCI-H23) | growth at 10 µM (HL-60(TB) [2]) | growth at 10 µM (KM12) | inhibition of growth at 10 µM [3] | growth at 10 µM (UO-31 [4]) | growth at 10 µM [5] | growth at 10 µM (SNB-19) | growth at 10 µM (SN12C) | growth at 10 µM (A498) | growth at 10 µM (MDA-MB-435) | growth at 10 µM (SK-MEL-28) | growth at 10 µM (COLO 205) | growth at 10 µM (MDA-MB-231) | further results |
| --- | --- | --- | --- | --- | --- | --- | --- | --- | --- | --- | --- | --- | --- | --- | --- | --- | --- | --- | --- | --- | --- |
| CC(=O)c1ccccc1-c1ccc(-c2ccnc(NC(=O)Nc3cc(N4CCOCC4)cc(C(F)(F)F)c3)n2)cn1 | 60.8% | 80.7% | 44.3% | 90.5% | 65.1% | -19.6% | 83.5% | 58.5% | 95.7% | 90.4% | 38.4% | 92.1% | 79.7% | 71.7% | 52.3% | 107% | 82.8% | -74.8% | 85.7% | 30.1% | growth at 1 µM (ACHN): 42%; growth at 0.001 µM (MDA-MB-468): 97%; growth at 1 µM (U-251): 63%; growth at 1 µM (UO-31 [6]): 82%; growth at 0.001 µM (HL-60(TB) [7]): 92%; growth at 10 µM (A549): 68%; GI50 (MOLT-4): > 100 µM; IC50 (MOLT-4): > 100 µM; TGI (MOLT-4): > 100 µM; CC50 (MOLT-4): > 100 µM |
| Cc1ccc(Nc2nc(C)cc(-c3cccnc3)n2)c(C)c1 | 95.9% | 95.4% | 89.7% | 97.5% | 100% | 90.7% | 88.8% | 90.9% | 98.5% | 98.7% | 3.91% | 86.9% | 86.7% | 101% | 91.2% | 96.1% | 95.4% | 108% | 122% | 87.6% | growth at 10 µM (HOP-92): 86.9%; growth at 10 µM (A549): 90.3% |
| CC(=O)Nc1cccc(-c2ccc(-c3ccnc(NC(=O)Nc4cc(C(F)(F)F)cc(C(F)(F)F)c4)n3)cn2)c1.Cl | 120% | 43.3% | 75.6% | 85.2% | 50.5% | 121% | 50.9% | -6.37% | 60.1% | 72.7% | 50.9% | 54.7% | 38.1% | 50.5% | 68% | 59% | 73.9% | -37.6% | 53.5% | 65.5% | growth at 1 µM (ACHN): 20%; growth at 10 µM (HOP-92): 72.4%; growth at 0.001 µM (MDA-MB-468): 99%; growth at 1 µM (U-251): -32%; growth at 1 µM (UO-31 [6]): 48%; growth at 0.001 µM (HL-60(TB) [7]): 95%; GI50 (MOLT-4): 1.98 µM; IC50 (MOLT-4): 1.98 µM; TGI (MOLT-4): > 100 µM; CC50 (MOLT-4): > 100 µM |
| Cc1cc(-c2cccnc2)nc(NC(=O)c2cccc(C(F)(F)F)c2)n1 | 107% | 94.8% | 99.3% | 105% | 99.6% | 90.8% | 83.6% | 101% | 97% | 109% | 0.62% | 86.7% | 98.6% | 90.8% | 95.3% | 93.9% | 100% | 108% | 119% | 98.4% | growth at 10 µM (HOP-92): 107%; growth at 10 µM (A549): 97.4% |
| FC(F)(F)c1cc(Nc2nccc(-c3ccc(-c4ccccc4)nc3)n2)cc(C(F)(F)F)c1 | 94.8% | 89.7% | 95.8% | 110% | 113% | 143% | 91.6% | 98.5% | 113% | 105% | 0.49% | 87.2% | 96.2% | 109% | 86.1% | 110% | 109% | 109% | 95.6% | 87.3% | growth at 10 µM (HOP-92): 89.7%; growth at 10 µM (A549): 97.3% |
